{"data": "Measurements of several laboratories", "observed": "cell growth or viability", "note": "Lines come from different studies, so protocols differ."}
{"SMILES": "O=C1CCC(N2C(=O)c3cccc4c(Cc5cnn(C6CCN(C(=O)C7(O)CCC7)CC6)c5)ccc2c34)C(=O)N1 (centres unmarked)", "cell line": "NCI-H929", "measurement": "IC50", "value": "7e-06 µM"}
{"SMILES": "N.N.[Cl][Pt][Cl]", "cell line": "HCT-116", "technique": "MTT", "time": "24 h", "measurement": "IC50", "value": "255 µM"}
{"SMILES": "N.N.[Cl][Pt][Cl]", "cell line": "WSUDLCL2", "technique": "ATP luminescence", "concentration": "10 µM", "time": "72 h", "measurement": "inhibition", "value": "100%"}
{"SMILES": "O=C(Nc1ccc(Cl)cc1)Nc1cccc(-c2cn(Cc3ccc(Br)cc3)nn2)c1", "cell line": "PC-9", "technique": "CCK-8", "concentration": "50 µM", "time": "72 h", "measurement": "viability", "value": "128%"}
{"SMILES": "Fc1ccc2c(-c3nc(Cc4ccccc4)cs3)nn(Cc3ccc(Cl)cc3Cl)c2c1", "cell line": "HCT-116", "time": "48 h", "measurement": "IC50", "value": "67.6 µM"}
{"SMILES": "O=C1[O][Pt]2([NH][C@@H]3CCCC[C@H]3[NH]2)[O]C1=O", "cell line": "HCT-116", "technique": "MTT", "measurement": "IC50", "value": "0.8 µM"}
{"SMILES": "N.N.[Cl][Pt][Cl]", "cell line": "SK-OV-3", "technique": "MTT", "time": "72 h", "measurement": "IC50", "value": "43.8 µM"}
{"SMILES": "N.N.[Cl][Pt][Cl]", "cell line": "HCT-116", "technique": "MTT", "time": "72 h", "measurement": "IC50", "value": "8.2 µM"}
{"SMILES": "N.N.[Cl][Pt][Cl]", "cell line": "HCT-116", "technique": "MTT", "time": "48 h", "measurement": "IC50", "value": "13.3 µM"}
{"SMILES": "S=P1(C2CCCCC2)CCCCC1", "cell line": "HCT-116", "technique": "MTT", "time": "72 h", "measurement": "IC50", "value": "> 100 µM"}
{"SMILES": "C#CCn1c(C(=O)/C=C/c2ccc(F)cc2)nc2ccccc21", "cell line": "HCT-116", "technique": "LDH", "time": "48 h", "measurement": "IC50", "value": "6.51 µM"}
